Test results published in ChEMBL document CHEMBL1165910, “Synthesis and biological evaluation of new [1,2,4]triazino[5,6-b]indol-3-ylthio-1,3,5-triazines and [1,2,4]triazino[5,6-b]indol-3-ylthio-pyrimidines against Leishmania donovani” (Eur J Med Chem, 2010).
pIC50: −log10 of the molar value. In brackets after ≈: the same amount, converted by molar mass. Activity calls are given as the source filed them. No cut-off for these calls is given here.

Assays:
[1] = (§1) Selectivity index, ratio of CC50 for mouse J774A1 cells to IC50 for IC50 Leishmania donovani MHOM/IN/Dd8; assay type: functional, J774.A1
[2] = Cytotoxicity against mouse J774A1 cells after 72 hrs by MTT assay; assay type: cell-based, J774.A1
In short: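 J774A.1 cells were grown in RPMI with 10% foetal calf serum and 40 µg/mL gentamycin. Exponentially growing cells (1 × 10^4/well) received compound dilutions, made from DMSO stock in complete medium, for 72 h at 37 °C in humidified CO2/air. MTT (5 mg/mL in PBS) was added for 2 h, supernatant removed and formazan dissolved in DMSO. A544 was read, and CC50 (50% viability reduction versus medium-only cells) was estimated by template.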

[3] = system: Leishmania donovani; test: Antileishmanial activity against Leishmania donovani (MHOM/IN/Dd8) amastigote infected in mouse J774 cells assessed as after 72 hrs by luminometry; assay type: functional, organism-based; details: for pIC50: MHOM/IN/Dd8, J774, 72 h
In short: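 J774 macrophages were seeded at 1.5 × 10^4 cells/well in RPMI-1640 with 10% foetal calf serum at 37 °C under CO2. After 24 h, medium was replaced with medium containing luciferase-transfected stationary-phase promastigotes (2.25 × 10^5/well). Test material at 0.25–10 in complete medium was then added for 72 h at 37 °C. Wells were given PBS plus Steady-Glo and read by luminometer; inhibition was calculated against untreated infected controls.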

[4] = system: Leishmania donovani; test: Antileishmanial activity against Leishmania donovani MHOM/IN/Dd8 promastigote carrying firefly luciferase gene infected in mouse J774A1 cells assessed as relative luminescence unit at 40 ug/mL after 72 hrs; assay type: functional; details: for inhibition at 40 µg/mL: MHOM/IN/Dd8, J774.A1, 72 h; for inhibition: J774.A1
[5] = system: J774.A1; test: as §1; assay type: functional
[6] = system: Leishmania donovani; test: Antileishmanial activity against Leishmania donovani (MHOM/IN/Dd8) amastigote infected in mouse J774 cells assessed as after 72 hrs by luminometry at 40 ug/ml; assay type: functional, organism-based
[7] = system: Leishmania donovani; test: Antileishmanial activity against Leishmania donovani MHOM/IN/Dd8 promastigote carrying firefly luciferase gene infected in mouse J774A1 cells assessed as relative luminescence unit at 940 ug/mL after 72 hrs; assay type: functional, organism-based; details: J774.A1
[8] = system: Leishmania donovani; test: Antileishmanial activity against Leishmania donovani MHOM/IN/Dd8 promastigote carrying firefly luciferase gene infected in mouse J774A1 cells assessed as relative luminescence unit at 0.5 ug/mL after 72 hrs; assay type: functional; details: MHOM/IN/Dd8, J774.A1, 72 h

| MIC ([3]; MHOM/IN/Dd8, 72 h) | pIC50 [3] | Compound | Ratio CC50/IC50 [1] | CC50 at 72 h [2] | inhibition at 40 µg/mL [4] | other results |
| --- | --- | --- | --- | --- | --- | --- |
| 90.8 µM (≈ 38.2 µg/mL) | 4.58 | CCN1CCN(c2nc(C)cc(Sc3nnc4c5ccccc5n(C)c4n3)n2)CC1 | 1.06 | 28.1 µM | 100% |  |
|  |  | CN1CCN(c2nc(Sc3nnc4c5ccccc5n(C)c4n3)nc(N3CCN(C)CC3)n2)CC1 |  |  |  | inhibition [4]: inactive |
|  |  | Cn1c2ccccc2c2nnc(Sc3nc(NCCN4CCOCC4)nc(NCCN4CCOCC4)n3)nc21 |  |  | 77.1% | Ratio CC50/IC50 [5]: inactive; Activity [6]: inactive |
|  |  | CCN(CC)CCNc1nc(C)cc(Sc2nnc3c4ccccc4n(C)c3n2)n1 |  |  | 99.9% | Ratio CC50/IC50 [5]: inactive; Activity [6]: inactive |
| 139 µM (≈ 54.3 µg/mL) | 4.59 | Cc1cc(Sc2nnc3c4ccccc4n(C)c3n2)nc(N2CCCCC2)n1 | 6.74 | 173 µM | 99.3% |  |
|  |  | Cc1cc(Sc2nnc3c4ccccc4n(C)c3n2)nc(NCCN2CCOCC2)n1 |  |  | 51.1% |  |
|  |  | D-Gluconic acid,2,4:2',4'-O-[oxybis-(oxidostibylidyne)]bis-,trisodium salt, nonahydrate |  |  |  | Ratio CC50/IC50 [5]: 5.53; MIC [3]: 164 µM; inhibition [7]: 40% |
| 20.5 µM (≈ 9.48 µg/mL) | 5.40 | Cn1c2ccccc2c2nnc(Sc3nc(N4CCCCC4)nc(N4CCCCC4)n3)nc21 | 56.61 | 227 µM | 75.6% |  |
| 110 µM (≈ 41.8 µg/mL) | 4.74 | CCCCNc1nc(C)cc(Sc2nnc3c4ccccc4n(C)c3n2)n1 | 4.82 | 88.4 µM | 99.7% |  |
| 68.7 µM (≈ 27.9 µg/mL) | 4.24 | Cc1cc(Sc2nnc3c4ccccc4n(C)c3n2)nc(N2CCN(C)CC2)n1 | 0.5 | 29.2 µM | 99.9% |  |
| > 169 µM | 4.69 | N=C(N)c1ccc(OCCCCCOc2ccc(C(=N)N)cc2)cc1 [PENTAMIDINE] |  | 52.8 µM |  | inhibition at 0.5 µg/mL [8]: 85% |
|  |  | Cn1c2ccccc2c2nnc(Sc3nc(N4CCOCC4)nc(N4CCOCC4)n3)nc21 |  |  | 43.1% |  |
| 90.5 µM (≈ 37.1 µg/mL) | 4.76 | CC(C)Nc1nc(NC(C)C)nc(Sc2nnc3c4ccccc4n(C)c3n2)n1 | 3.71 | 64.5 µM | 99.3% |  |
|  |  | Cn1c2ccccc2c2nnc(Sc3nc(NCCCN4CCOCC4)nc(NCCCN4CCOCC4)n3)nc21 |  |  |  | inhibition [4]: inactive |
|  |  | Cc1cc(Sc2nnc3c4ccccc4n(C)c3n2)nc(NCCN(C)C)n1 |  |  | 100% | Ratio CC50/IC50 [5]: inactive; Activity [6]: inactive |
| 26.6 µM (≈ 13.8 µg/mL) | 4.81 | CCN1CCN(c2nc(Sc3nnc4c5ccccc5n(C)c4n3)nc(N3CCN(CC)CC3)n2)CC1 | 6 | 93.2 µM | 100% |  |
|  |  | CN(C)CCNc1nc(NCCN(C)C)nc(Sc2nnc3c4ccccc4n(C)c3n2)n1 |  |  | 68.5% |  |
|  |  | Cn1c2ccccc2c2nnc(Sc3nc(NC(C)(C)C)nc(NC(C)(C)C)n3)nc21 |  |  | 97.4% | Ratio CC50/IC50 [5]: inactive; Activity [6]: inactive |
|  |  | Cc1cc(Sc2nnc3c4ccccc4n(C)c3n2)nc(NC(C)(C)C)n1 |  |  | 66.7% |  |
|  |  | CCN(CC)CCNc1nc(NCCN(CC)CC)nc(Sc2nnc3c4ccccc4n(C)c3n2)n1 |  |  | 49.3% |  |
|  |  | Cc1cc(Sc2nnc3c4ccccc4n(C)c3n2)nc(NCCCN2CCOCC2)n1 |  |  | 95.1% | Ratio CC50/IC50 [5]: inactive; Activity [6]: inactive |
|  |  | CCCCNc1nc(NCCCC)nc(Sc2nnc3c4ccccc4n(C)c3n2)n1 |  | 17.1 µM | 93.2% | Ratio CC50/IC50 [5]: inactive; Activity [6]: inactive |
|  |  | Cc1cc(Sc2nnc3c4ccccc4n(C)c3n2)nc(N2CCOCC2)n1 |  |  |  | inhibition [4]: inactive |
| 93.8 µM (≈ 34.3 µg/mL) | 4.53 | Cc1cc(Sc2nnc3c4ccccc4n(C)c3n2)nc(NC(C)C)n1 | 3.66 | 109 µM | 99.2% |  |
